Data taken from ChEMBL document CHEMBL1127070, “Synthesis and binding properties of MK-801 isothiocyanates; (+)-3-isothiocyanato-5-methyl-10,11-dihydro-5H-dibenzo[a,d]cyclohepten- 5,10-imine hydrochloride: a new, potent and selective electrophilic affinity ligand for the NMDA receptor-coupled phencyclidine binding site” (J Med Chem, 1993).

Columns and labels:
Glutamate NMDA receptor [1] = experiment: Tested for the inhibition of [3H]dizocilpine binding to N-methyl-D-aspartate (NMDA) receptor-coupled phencyclidine binding site; format: protein-complex assay
Summary of the method: (§1)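 Rat brain membranes (Sprague–Dawley, whole brain minus cerebellum) in 5 mM Tris-HCl pH 7.4, washed by repeated 20000g spins. Incubation with 2 nM (+)-[3H]-3, 10 μM glutamate and 10 μM glycine for 90 min at 5 °C. Nonspecific binding defined with 10 μM (+)-3. Filtration, then scintillation counting.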

[2] = target: T1, Glutamate NMDA receptor (Rattus norvegicus) (UniProt P35439+Q00959+Q00960+Q00961+Q62645+Q8VHN2+Q9R1M7); experiment: Tested for the % inactivation of [3H]dizocilpine binding to NMDA receptor at 10 uM); format: protein-complex assay
Summary of the method: (§2)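 Thawed rat brain homogenates pretreated with isothiocyanate for 30 min at 5 °C. Washed three times with buffer containing 100 μM glutamate, 30 μM glycine and 300 μM MgCl2, which removes reversible ligand. Binding of 2 nM (+)-[3H]-3 then measured as in the reversible assay. % inactivation is versus similarly washed untreated controls. Triplicates, mean ± SEM of ≥2 experiments.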

Glutamate NMDA receptor [3] = experiment: Tested for in vitro inhibition of the displacement of [3H]1-[1-(2-thieny])cyclohexyl] peridine from NMDA receptor; format: protein-complex assay
Glutamate NMDA receptor [4] = experiment: Tested for in vitro inhibition of the displacement of (+)-[3H]dizocilpine from NMDA receptor; format: protein-complex assay; summary of the method: as §1
Mu-type opioid receptor = Mu-type opioid receptor (Rattus norvegicus, UniProt P33535); experiment: Tested for in vitro inhibition of the displacement of [3H]FOXY from mu opioid receptor
Summary of the method: (§3)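 Reversible and wash-resistant displacement assays used published protocols, with extra washes added to remove unreacted compound. Final radioligand levels were [3H]flunitrazepam 1 nM, (+)-[3H]pentazocine 3 nM, [3H]FOXY 2 nM, [3H]QNB 0.5 nM and [3H]mazindol 5 nM. Test compound went up to 100 μM. Runs were in triplicate, with at least two experiments. Ki came from Cheng-Prusoff.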

[5] = target: GABA-A receptor; anion channel; experiment: In vitro inhibition of [3H]flunitrazepam displacement from GABA-A receptor; format: protein-complex assay, Rattus norvegicus; summary of the method: as §3
[6] = target: Sigma non-opioid intracellular receptor 1 (Rattus norvegicus, UniProt Q9R0C9); experiment: Tested for in vitro inhibition of the displacement of (+)-[3H]pentazocine from sigma opioid receptor; summary of the method: as §3
[7] = target: Sodium-dependent dopamine transporter (Rattus norvegicus) (UniProt P23977); experiment: Tested for in vitro inhibition of the displacement of [3H]mazindol from dopamine transporter
[8] = target: Muscarinic acetylcholine receptor; experiment: Tested for in vitro inhibition of the displacement of [3H]quinuclidinyl benzilate muscarinic receptor; format: protein assay
[9] = target: T1, Glutamate NMDA receptor (Rattus norvegicus); experiment: Tested for % inactivation of the displacement of [3H]1-[1-(2-thieny])cyclohexyl] peridine from NMDA receptor by 100 nM; format: protein-complex assay
[10] = target: T1, Glutamate NMDA receptor (Rattus norvegicus); experiment: Tested for % inactivation of the displacement of (+)-[3H]dizocilpine from NMDA receptor by 100 nM; format: protein-complex assay; summary of the method: as §2
[11] = target: Muscarinic acetylcholine receptor; experiment: Tested for in vitro inhibition of the displacement of [3H]QNB from CNS receptor; format: protein assay; summary of the method: as §3

Mu-type opioid receptor, sequence (P33535 whole entry): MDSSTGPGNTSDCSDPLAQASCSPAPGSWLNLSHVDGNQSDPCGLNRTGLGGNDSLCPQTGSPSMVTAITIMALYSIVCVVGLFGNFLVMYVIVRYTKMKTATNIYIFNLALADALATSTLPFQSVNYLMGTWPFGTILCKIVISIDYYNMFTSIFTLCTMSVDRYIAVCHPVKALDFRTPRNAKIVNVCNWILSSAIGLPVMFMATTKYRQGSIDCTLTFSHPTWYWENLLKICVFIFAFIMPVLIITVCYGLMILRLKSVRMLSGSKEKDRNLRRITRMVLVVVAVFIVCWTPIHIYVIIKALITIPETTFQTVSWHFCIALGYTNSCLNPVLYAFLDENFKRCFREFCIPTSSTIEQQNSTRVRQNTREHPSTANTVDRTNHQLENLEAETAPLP
Sodium-dependent dopamine transporter (Rattus norvegicus), sequence (P23977 whole entry, looked up): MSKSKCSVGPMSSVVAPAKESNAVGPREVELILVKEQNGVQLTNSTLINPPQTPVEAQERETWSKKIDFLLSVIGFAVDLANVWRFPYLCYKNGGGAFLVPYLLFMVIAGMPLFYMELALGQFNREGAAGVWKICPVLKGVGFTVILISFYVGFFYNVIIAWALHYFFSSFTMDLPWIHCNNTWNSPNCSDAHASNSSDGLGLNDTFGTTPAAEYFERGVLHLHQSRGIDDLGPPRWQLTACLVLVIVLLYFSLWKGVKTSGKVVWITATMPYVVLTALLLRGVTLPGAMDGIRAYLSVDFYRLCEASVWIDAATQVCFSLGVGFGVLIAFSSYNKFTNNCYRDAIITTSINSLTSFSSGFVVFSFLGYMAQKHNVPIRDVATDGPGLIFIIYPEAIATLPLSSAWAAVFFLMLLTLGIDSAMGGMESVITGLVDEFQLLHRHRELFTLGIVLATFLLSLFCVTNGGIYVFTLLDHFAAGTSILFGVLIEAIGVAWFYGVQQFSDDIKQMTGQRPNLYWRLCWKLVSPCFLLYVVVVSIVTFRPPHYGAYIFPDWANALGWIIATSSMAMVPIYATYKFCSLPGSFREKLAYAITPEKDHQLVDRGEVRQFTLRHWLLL
Sigma non-opioid intracellular receptor 1, sequence (Q9R0C9 whole entry): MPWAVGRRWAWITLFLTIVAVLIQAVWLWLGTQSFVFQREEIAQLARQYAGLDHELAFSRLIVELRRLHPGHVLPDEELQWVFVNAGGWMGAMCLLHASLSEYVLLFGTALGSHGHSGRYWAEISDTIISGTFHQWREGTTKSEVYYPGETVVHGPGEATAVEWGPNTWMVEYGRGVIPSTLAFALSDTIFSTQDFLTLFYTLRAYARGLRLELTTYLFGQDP

## CC[C@]1(c2cccc(N=C=S)c2)OC[C@H]([C@@H]2CCCCN2)O1
Glutamate NMDA receptor [1]
  Ki: 94 nM
[2]
  Activity: 55%

## C[C@]12N[C@H](Cc3cc(N=C=S)ccc31)c1ccccc12
Glutamate NMDA receptor [1]
  Ki: 843 nM

## S=C=Nc1cccc(C2(N3CCCCC3)CCCCC2)c1
Glutamate NMDA receptor [1]
  Ki: 535 nM

## C[C@]12N[C@H](Cc3ccc(N=C=S)cc31)c1ccccc12 (stereo in doubt; (+)-8a) [listing 1 of 2 here]
Glutamate NMDA receptor [3]
  Ki: 132 nM
Glutamate NMDA receptor [4]
  Ki: 37 nM
Mu-type opioid receptor
  Ki: > 100000 nM
[5]
  Ki: > 100000 nM
[6]
  Ki: 4810 nM
[7]
  Ki: 6950 nM
[8]
  Ki: > 100000 nM
Glutamate NMDA receptor [1]
  Ki: 37 nM

## C[C@]12N[C@H](Cc3ccc(N=C=S)cc31)c1ccccc12 (stereo in doubt; (+)-8a) [listing 2 of 2 here]
[9]
  Activity: 50%
[10]
  Activity: 53%
[2]
  Activity: 56%

## C[C@]12N[C@H](Cc3ccc(N=C=S)cc31)c1ccccc12 (stereo in doubt; (-)-8a)
Glutamate NMDA receptor [1]
  Ki: 838 nM

## C[C@]12N[C@H](Cc3ccccc31)c1ccccc12 [DIZOCILPINE]
Mu-type opioid receptor
  Ki: > 100000 nM
[5]
  Ki: > 100000 nM
[7]
  Ki: 40900 nM
[11]
  Ki: > 100000 nM
